Data: ChEMBL document CHEMBL1137329, “In silico-guided target identification of a scaffold-focused library: 1,3,5-triazepan-2,6-diones as novel phospholipase A2 inhibitors” (J Med Chem, 2006)
Calls of active or inactive are those of the source. The rule behind the calls is not given here.

Columns and labels:
[1] = target: T1, Phospholipase A2 group V (Homo sapiens) (UniProt P39877); experiment: Inhibition of human group 5 sPLA2 at 30 uM
T1 sequence (whole entry): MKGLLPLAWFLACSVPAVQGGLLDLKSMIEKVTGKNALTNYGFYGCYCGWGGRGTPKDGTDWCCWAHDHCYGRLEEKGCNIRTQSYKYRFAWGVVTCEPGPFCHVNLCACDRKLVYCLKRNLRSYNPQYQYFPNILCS
How it was run: (§1)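 Recombinant human sPLA2 expressed in E. coli, at 40 pM for group V or 20 pM for group X, preincubated with inhibitor 10 min (15 min in legends). Buffer is 100 mM Tris pH 8.0, 10 mM CaCl2, 0.1% BSA. Substrate is E. coli membranes carrying 100,000 dpm 3H-oleate phospholipids, 15 min at room temperature. Reaction stopped with EDTA/fatty-acid-free BSA and centrifuged; supernatant radioactivity counted. Single 30 µM or concentration series for IC50; at least three experiments.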

[2] = target: T2, Group 10 secretory phospholipase A2 (Homo sapiens) (UniProt O15496); experiment: Inhibition of human group 10 sPLA2 at 30 uM; how it was run: as §1
T2 sequence (whole entry): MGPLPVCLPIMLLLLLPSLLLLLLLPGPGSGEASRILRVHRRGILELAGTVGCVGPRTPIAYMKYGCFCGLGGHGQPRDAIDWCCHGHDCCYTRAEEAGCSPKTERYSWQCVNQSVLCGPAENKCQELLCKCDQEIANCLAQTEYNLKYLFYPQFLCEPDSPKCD

[3] = target: T3, Sulfotransferase 1E1 (Homo sapiens, UniProt P49888); experiment: Inhibition of human estrogen sulfotransferase
T3 sequence (P49888 whole entry): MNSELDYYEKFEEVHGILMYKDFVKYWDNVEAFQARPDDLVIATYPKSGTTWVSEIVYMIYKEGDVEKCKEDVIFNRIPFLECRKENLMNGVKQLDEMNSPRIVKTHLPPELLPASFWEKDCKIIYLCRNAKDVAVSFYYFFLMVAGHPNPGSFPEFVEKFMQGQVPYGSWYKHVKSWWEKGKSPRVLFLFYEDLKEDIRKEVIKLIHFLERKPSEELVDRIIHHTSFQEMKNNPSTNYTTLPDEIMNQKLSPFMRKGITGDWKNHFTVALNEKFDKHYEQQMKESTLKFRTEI

[4] = target: T4, Thymidine kinase (Human alphaherpesvirus 1) (UniProt Q9QNF7); experiment: Inhibition of Herpes simplex virus type 1 thymidine kinase
T4 sequence (whole entry): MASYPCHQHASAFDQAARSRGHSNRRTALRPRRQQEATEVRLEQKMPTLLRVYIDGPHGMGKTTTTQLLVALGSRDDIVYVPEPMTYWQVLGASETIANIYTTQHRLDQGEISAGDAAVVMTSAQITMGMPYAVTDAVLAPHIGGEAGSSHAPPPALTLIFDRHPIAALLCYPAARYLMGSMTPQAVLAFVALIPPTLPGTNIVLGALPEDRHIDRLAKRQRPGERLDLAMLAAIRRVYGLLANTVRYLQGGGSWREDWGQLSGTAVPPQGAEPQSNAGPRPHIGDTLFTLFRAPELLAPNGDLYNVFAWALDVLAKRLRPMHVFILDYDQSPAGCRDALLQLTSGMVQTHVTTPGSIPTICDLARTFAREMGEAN

[5] = target: T5, Group 3 secretory phospholipase A2 (Homo sapiens) (UniProt Q9NZ20); experiment: Inhibition of human group 3 sPLA2 at 100 uM
T5 sequence (whole entry): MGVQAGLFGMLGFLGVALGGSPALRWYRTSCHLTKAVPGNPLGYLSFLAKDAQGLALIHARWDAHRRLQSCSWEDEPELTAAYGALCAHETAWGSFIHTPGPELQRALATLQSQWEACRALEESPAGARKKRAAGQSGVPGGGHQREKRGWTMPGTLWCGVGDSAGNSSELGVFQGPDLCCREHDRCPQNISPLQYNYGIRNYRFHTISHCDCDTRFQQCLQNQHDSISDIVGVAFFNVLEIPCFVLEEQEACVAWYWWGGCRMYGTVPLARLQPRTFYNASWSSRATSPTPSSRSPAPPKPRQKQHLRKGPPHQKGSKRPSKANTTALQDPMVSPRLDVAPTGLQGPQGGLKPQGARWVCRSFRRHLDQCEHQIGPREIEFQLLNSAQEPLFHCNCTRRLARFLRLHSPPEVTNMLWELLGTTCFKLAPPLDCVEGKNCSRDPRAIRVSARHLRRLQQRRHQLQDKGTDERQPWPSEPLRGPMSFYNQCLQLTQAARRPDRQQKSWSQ
How it was run: (§2)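 Human group III sPLA2 catalytic domain made in Drosophila S2 cells. Inhibitor at 10 or 100 µM preincubated 10 min with enzyme in Tris pH 8.0 buffer with 10 mM CaCl2 and 0.1% BSA. Then 15 min room-temperature hydrolysis of 3H-oleate-labelled E. coli membranes. Stopped with EDTA and fatty-acid-free BSA; supernatant counts after centrifugation.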

[6] = target: T5, Group 3 secretory phospholipase A2 (Homo sapiens); experiment: Inhibition of human group 3 sPLA2 at 10 uM; how it was run: as §2
[7] = species on record: Homo sapiens; experiment: Inhibition of methionine aminopeptidase
[8] = target: T6, Purine nucleoside phosphorylase (Homo sapiens) (UniProt P00491); experiment: Inhibition of human purine nucleoside phosphorylase
T6 sequence (whole entry): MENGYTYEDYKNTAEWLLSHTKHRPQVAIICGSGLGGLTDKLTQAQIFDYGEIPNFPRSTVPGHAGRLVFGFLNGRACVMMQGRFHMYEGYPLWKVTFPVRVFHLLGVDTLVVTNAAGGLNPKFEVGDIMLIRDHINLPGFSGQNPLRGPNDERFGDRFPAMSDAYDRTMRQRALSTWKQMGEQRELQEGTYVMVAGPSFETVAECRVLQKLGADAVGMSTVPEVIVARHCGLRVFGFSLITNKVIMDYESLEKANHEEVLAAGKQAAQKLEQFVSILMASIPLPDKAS

[9] = target: T7, Phospholipase A2, membrane associated (Homo sapiens) (UniProt P14555); experiment: Inhibition of human group 2A sPLA2 at 30 uM
T7 sequence (whole entry): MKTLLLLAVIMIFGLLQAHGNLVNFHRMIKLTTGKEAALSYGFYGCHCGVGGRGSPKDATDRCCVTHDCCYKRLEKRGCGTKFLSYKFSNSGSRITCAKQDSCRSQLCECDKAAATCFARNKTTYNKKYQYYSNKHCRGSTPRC
How it was run: (§3)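 Recombinant human group IB or IIA sPLA2 from E. coli, enzyme level set for linear hydrolysis. Preincubated 10 min with inhibitor at 30 µM in 100 mM Tris pH 8.0, 10 mM CaCl2, 0.1% BSA. 3H-oleate-labelled E. coli membrane substrate added for 15 min at room temperature. Stopped with EDTA/BSA, centrifuged at 14000g, released radioactivity counted; expressed as percent inhibition.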

[10] = target: Phospholipase A2 (Homo sapiens) (UniProt P04054); experiment: Inhibition of human group 1B sPLA2 at 30 uM; how it was run: as §3
[11] = target: T8, Group 10 secretory phospholipase A2 (Homo sapiens, UniProt O15496); experiment: Inhibition of human group 10 sPLA2; how it was run: as §1
T8 sequence (O15496 whole entry): T2 sequence (whole entry)

[12] = target: T9, Phospholipase A2 group V (Homo sapiens, UniProt P39877); experiment: Inhibition of human group 5 sPLA2; how it was run: as §1
T9 sequence (P39877 whole entry): T1 sequence (whole entry)

[13] = target: T10, Purine nucleoside phosphorylase (Toxoplasma gondii, UniProt Q2HXR2); experiment: Inhibition of Toxoplasma gondii purine nucleoside phosphorylase
T10 sequence (Q2HXR2 whole entry): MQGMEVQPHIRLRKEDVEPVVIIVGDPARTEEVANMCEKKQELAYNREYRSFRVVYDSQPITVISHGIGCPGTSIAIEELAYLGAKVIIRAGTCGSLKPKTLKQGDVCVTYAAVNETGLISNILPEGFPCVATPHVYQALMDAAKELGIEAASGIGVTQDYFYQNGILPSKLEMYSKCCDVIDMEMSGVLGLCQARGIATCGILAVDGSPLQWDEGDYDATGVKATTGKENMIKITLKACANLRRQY

Phospholipase A2 (Homo sapiens), sequence (P04054 23-148 limits assumed): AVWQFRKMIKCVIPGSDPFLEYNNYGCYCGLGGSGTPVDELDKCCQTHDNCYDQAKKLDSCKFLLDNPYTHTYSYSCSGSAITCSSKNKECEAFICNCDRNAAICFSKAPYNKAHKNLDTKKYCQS

Row | Structure (SMILES) | inhibition [1] [%] | Activity [3] | Activity [4] | Activity [5] | Activity [6] | Activity [7] | Activity [8] | also measured
1 | CC(C)(C)OC(=O)CN1C(=O)N[C@@H](Cc2ccccc2)C(=O)N2CCC[C@@H]12 | > 70 |  |  |  |  |  |  | 
2 | CC(C)[C@@H]1NC(=O)N(Cc2ccccc2)CN(C)C1=O | > 70 |  |  |  |  |  |  | inhibition [2]: > 70%
3 | CN1CN(C/C=C/C(=O)OC(C)(C)C)C(=O)N[C@@H](Cc2ccccc2)C1=O |  |  |  |  |  |  |  | inhibition [2]: > 70%
4 | CC(C)(C)OC(=O)CN1C(=O)N[C@@H](Cc2ccc3ccccc3c2)C(=O)N2CCC[C@@H]12 | > 70 |  |  |  |  |  |  | 
5 | CN1CN(CCCC(N)=O)C(=O)N[C@@H](Cc2ccccc2)C1=O | > 70 |  |  |  |  |  |  | 
6 | O=C1N[C@@H](Cc2ccccc2)C(=O)N2C[C@H](O)C[C@H]2N1 |  | Not Active | inactive | inactive | inactive | inactive | inactive | 
7 | CN1CN(CC(=O)O)C(=O)N[C@@H](Cc2ccccc2)C1=O |  | Not Active | inactive | inactive | inactive | inactive | inactive | inhibition [9]: 25%; Activity [10]: inactive
8 | CN1C(=O)[C@H](Cc2ccccc2)NC(=O)N[C@@H]1Cc1ccccc1 | > 70 |  |  |  |  |  |  | IC50 [11]: 13 µM; IC50 [12]: 11 µM
9 | CC(C)C[C@@H]1NC(=O)NCN(C)C1=O |  | Not Active | inactive | inactive | inactive | inactive | inactive | 
10 | COC(=O)CN1CN(C)C(=O)[C@H](Cc2ccccc2)NC1=O | > 70 |  |  |  |  |  |  | 
11 | CN1CN(CC(=O)O)C(=O)N(CC(=O)O)[C@@H](Cc2ccccc2)C1=O | > 70 |  |  |  |  |  |  | 
12 | CC(C)[C@@H]1NC(=O)N(CC(=O)OC(C)(C)C)CN(C)C1=O | > 70 |  |  |  |  |  |  | IC50 [11]: 11 µM; IC50 [12]: 12 µM; inhibition [2]: > 70%
13 | CN1CN(CC(=O)OC(C)(C)C)C(=O)N[C@@H](Cc2ccccc2)C1=O | > 70 |  |  |  |  |  |  | 
14 | CC(C)(C)OC(=O)CN1C(=O)N(CC(=O)OC(C)(C)C)[C@@H](Cc2ccccc2)C(=O)N2CCC[C@H]21 |  |  |  |  |  |  |  | inhibition [2]: > 70%
15 | CN1CNC(=O)N[C@@H](CN)C1=O |  | Not Active | inactive | inactive | inactive | inactive | inactive | 
16 | O=C1[C@@H]2Cc3ccccc3CN2C(=O)N[C@@H]2CCCN12 |  | Not Active | inactive | inactive | inactive | inactive | inactive | 
17 | CN1CN(C/C=C/C(=O)O)C(=O)N[C@@H](Cc2ccccc2)C1=O | > 70 |  |  |  |  |  |  | IC50 [11]: 10 µM; IC50 [12]: 12 µM; inhibition [2]: > 70%
18 | O=C1N[C@@H](Cc2ccccc2)C(=O)N2C[C@H](OCc3ccccc3)C[C@H]2N1 |  | Not Active | inactive | inactive | inactive | inactive | inactive | Ki [13]: 8 µM
19 | CN1CNC(=O)N[C@@H](Cc2ccccc2)C1=O |  | Not Active | inactive | inactive | inactive | inactive | inactive | 
20 | CN1CN(CC(=O)OC(C)(C)C)C(=O)N[C@@H](Cc2ccc3ccccc3c2)C1=O | > 70 |  |  |  |  |  |  | 
21 | C[C@@H]1NC(=O)NC2Cc3ccccc3CN2C1=O (stereo partly drawn) |  | Not Active | inactive | inactive | inactive | inactive | inactive | 
22 | CN1CN(CCCC(=O)O)C(=O)N[C@@H](Cc2ccccc2)C1=O | > 70 |  |  |  |  |  |  | inhibition [2]: > 70%
23 | CN1CN(CC(=O)OC(C)(C)C)C(=O)N(CC(=O)OC(C)(C)C)[C@@H](Cc2ccccc2)C1=O | > 70 |  |  |  |  |  |  | IC50 [11]: 11 µM; IC50 [12]: 11 µM
